The values below come from ChEMBL document CHEMBL2417357, “Synthesis and antiprotozoal activities of benzyl phenyl ether diamidine derivatives” (Eur J Med Chem, 2013).

Active and inactive are the calls of the source. The rule behind the calls is not given here. Where only a bound is given, the exact number is not on record here.

The term IC50 denotes the point on the concentration scale where inhibition reaches its midpoint. A higher IC50 goes with lower potency.

One data set has as its system L6. Kind of data set: Cytotoxicity against rat L6 cells after 72 hrs by Alamar blue assay. It counts as cell-based. Particulars: L6, 72 h. The essentials: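 Rat L6 myoblast cells; cytotoxic IC50 taken as the average of duplicate determinations.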
For data set [1], the system named is Trypanosoma brucei rhodesiense. Kind of data set: Antitrypanosomal activity against Trypanosoma brucei rhodesiense STIB900 infected in NMRI mouse assessed as mean survival days at 5 mg/kg, ip administered for 4 days. It counts as functional. Conditions: route intraperitoneal. An outline of the steps: (§1)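 Female NMRI mice, acute infection model with T. b. rhodesiense STIB900. Compound given as a single daily dose for four days, intraperitoneally or orally. Cure means survival to 60 days post-infection without parasitaemia relapse. Mean survival recorded in days.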

The next data set deals with Leishmania donovani. Nature of the data set: Antileishmanial activity against amastigotes of Leishmania donovani MHOM/SD/62/IS-CL2D. The class given is functional, organism-based. The essentials: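 Axenic amastigotes of L. donovani MHOM/SD/62/IS-CL2D; IC50 taken as the average of at least two determinations.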
Data set [2] in a line: Selectivity index, ratio of IC50 for rat L6 cells to IC50 for amastigotes of Leishmania donovani. Particulars: read-out: Ratio IC50. It counts as toxicity, cell-based. The essentials:
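SI = IC50 in rat L6 myoblasts / IC50 against L. donovani MHOM/SD/62/IS-CL2D axenic amastigotes. The amastigote IC50 is the average of at least two determinations; the L6 IC50 is the average of duplicates.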

Data set [3] is described as follows: Selectivity index, ratio of IC50 for rat L6 cells to IC50 for chloroquine-resistant Plasmodium falciparum K1. Conditions: read-out: Ratio IC50. It counts as toxicity, cell-based. The essentials:
(§2)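 SI = IC50 in rat L6 myoblasts / IC50 against the parasite (T. b. rhodesiense STIB900 or P. falciparum K1). Each IC50 is the average of duplicate determinations.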

The test system of the next data set is Plasmodium falciparum. Kind of data set: Antiplasmodial activity against chloroquine-resistant Plasmodium falciparum K1. It counts as functional, organism-based. An outline of the steps: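 Chloroquine-resistant K1 strain tested in vitro. IC50 is the average of duplicate determinations.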
A short description of data set [4]: Selectivity index, ratio of IC50 for rat L6 cells to IC50 for Trypanosoma brucei rhodesiense STIB900. The class given is toxicity, cell-based. Conditions: read-out: Ratio IC50. The essentials: as §2
The test system of data set [5] is Trypanosoma brucei rhodesiense. Kind of data set: Antitrypanosomal activity against Trypanosoma brucei rhodesiense STIB900 after 72 hrs by Alamar blue assay. It counts as functional, organism-based. Particulars: STIB900, 72 h. On the technique in general: Alamar Blue is a resazurin reagent that responds to reducing activity.
Data set [6] has as its system Trypanosoma brucei rhodesiense. Nature of the data set: Antitrypanosomal activity against Trypanosoma brucei rhodesiense STIB900 infected in NMRI mouse assessed as mean survival days at 25 mg/kg, po administered for 4 days. The class given is functional. An outline of the steps:
as §1

The subject of data set [7] is Trypanosoma brucei rhodesiense. Kind of data set: Antitrypanosomal activity against Trypanosoma brucei rhodesiense STIB900 infected in NMRI mouse assessed as cured animal at 25 mg/kg, po administered for 4 days. Details: dose 25 mg/kg. It counts as functional, organism-based. An outline of the steps: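 Acute model in female NMRI mice infected with T. b. rhodesiense STIB900. Single daily doses given for four days, intraperitoneally or orally. Mice surviving 60 days post-infection without parasitaemia relapse counted as cured; result reported as cured/infected out of 4 mice per group, with mean survival in days.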

Take `N=C(N)c1ccc(COc2ccc(C(=N)N)cc2I)cc1`: the IC50 with L6 was 5.3 µM; in the data set with Leishmania donovani, 1.94 µM; with Plasmodium falciparum it was 0.006 µM; in [5] it was 0.017 µM. The MSD in data set [1] was over 41.5 days. For the same compound, the figures for the selectivity ratio in data set [2], in data set [3] and in data set [4] were 3, 898 and 312, respectively.
As to `N=C(N)c1cccc(OCc2cccc([N+](=O)[O-])c2)c1`, the IC50 is 78.9 µM in the data set on L6, over 3.16 µM in the data set on Plasmodium falciparum and 0.481 µM in data set [5]. In addition, the selectivity ratio in [3] is under 25; in data set [4] it was 164.
On to `N=C(N)c1cccc(COc2cccc([N+](=O)[O-])c2)c1`, for which the half-maximal inhibitory concentration (IC50) in the data set with L6 is 104 µM; with Plasmodium falciparum, over 3.07 µM; in [5], 7.28 µM. For the same compound, the selectivity ratio was under 34 in data set [3] and 14 in data set [4].
As for `N=C(N)c1cccc(COc2ccc(C(=N)N)cc2I)c1`, the half-inhibitory concentration (IC50) in the data set on L6 worked out at 6.06 µM; in the data set on Leishmania donovani, 1.27 µM; in the data set with Plasmodium falciparum it was 0.013 µM; in data set [5] it was 0.005 µM. For the same compound, the MSD in data set [1] was over 31.25 days. Also, the selectivity ratio was determined as 5 in data set [2], 477 in data set [3] and 1190 in [4].
Take `N=C(N)c1ccc(COc2ccc([N+](=O)[O-])cc2)cc1`: the IC50 was 79.2 µM in the data set with L6, over 3.07 µM in the data set with Plasmodium falciparum and 4.41 µM in data set [5]. For the same compound, the selectivity ratio is under 26 in data set [3] and 18 in data set [4].
In the case of `CO/N=C(\N)c1cccc(COc2c(I)cc(/C(N)=N/OC)cc2OC)c1.Cl.Cl`, the MSD in [6] amounted to 40.25 days. The IC50 in the data set with L6 is 81.4 µM; in the data set with Leishmania donovani, over 100 µM; with Plasmodium falciparum it was 1.12 µM; in data set [5], 75.1 µM. In addition, the figures for the selectivity ratio in [2], in data set [3] and in [4] were under 1, 73 and 1, respectively.
Regarding `N=C(N)c1cccc(COc2ccc(C(=N)N)cc2Br)c1`, the IC50 amounted to 15.7 µM in the data set with L6, 1.86 µM with Leishmania donovani, 0.052 µM with Plasmodium falciparum and 0.005 µM in data set [5]. Also, in data set [1], the MSD is over 37.5 days. In addition, the selectivity ratio in data set [2] is 8; in data set [3], 302; in [4], 3410.
On to `N=C(N)c1cc(I)c(OCc2cccc([N+](=O)[O-])c2)c(I)c1`, for which the IC50 was 7.72 µM in the data set with L6, 34.3 µM in the data set on Leishmania donovani, 0.296 µM in the data set on Plasmodium falciparum and 2.66 µM in [5]. Besides, the selectivity ratio was under 1 in data set [2], 26 in data set [3] and 3 in [4].
As for `N=C(N)c1ccc(OCc2ccc([N+](=O)[O-])cc2)c(I)c1`, the half-maximal inhibitory concentration (IC50) was 10.7 µM with L6, over 50 µM with Leishmania donovani, 0.951 µM in the data set on Plasmodium falciparum and 1.9 µM in [5]. In addition, the selectivity ratio in [2] was under 1; in data set [3], 11; in [4], 6.
For `N=C(N)c1ccc(COc2ccc(N)cc2)cc1`, the IC50 in the data set on L6 was over 271 µM; in the data set on Plasmodium falciparum it was 2.56 µM; in [5], 3 µM. Also, the selectivity ratio in data set [3] was over 106; in [4], over 90.
Turning to `CO/N=C(\N)c1ccc(COc2ccc(/C(N)=N/OC)cc2I)cc1.Cl.Cl`, the result in data set [7] was inactive. In addition, the MSD in data set [6] turned out to be 29.75 days. The half-inhibitory concentration (IC50) in the data set with L6 is 86.6 µM; in the data set with Plasmodium falciparum, over 10.3 µM; in data set [5], 50.4 µM. For the same compound, the selectivity ratio in [3] is under 8; in data set [4], 2.
As for `N=C(N)c1cccc(OCc2ccccc2)c1`, the IC50 in the data set with L6 was 156 µM; with Plasmodium falciparum, over 3.81 µM; in [5] it was 9.32 µM. The selectivity ratio in [3] is under 41; in [4], 17.
`N=C(N)c1ccc(OCc2ccccc2)cc1`: the 50% inhibitory concentration (IC50) in the data set on L6 was 127 µM; in the data set on Plasmodium falciparum, over 3.56 µM; in [5], 1.84 µM. In addition, the selectivity ratio in data set [3] was under 36; in [4], 69.
For the compound `N=C(N)c1ccc(COc2ccc(C(=N)N)cc2Cl)cc1`, the half-maximal inhibitory concentration (IC50) came out at 3.2 µM with L6, 2.89 µM in the data set with Leishmania donovani, 0.006 µM with Plasmodium falciparum and 0.022 µM in [5]. Moreover, the MSD in data set [1] was over 51 days. For the same compound, the selectivity ratio was 1 in data set [2], 552 in [3] and 147 in data set [4].
As for `N=C(N)c1ccc(COc2ccccc2)cc1`, the 50% inhibitory concentration (IC50) was 167 µM in the data set on L6, over 3.56 µM in the data set on Plasmodium falciparum and 3.71 µM in data set [5]. Moreover, the selectivity ratio in [3] was under 47; in data set [4], 45.
In the case of `N=C(N)c1ccc(COc2cccc([N+](=O)[O-])c2)cc1`, the values for the concentration for half-maximal inhibition (IC50) (in the data set on L6; with Plasmodium falciparum; in data set [5]) were 57.8 µM, over 3.25 µM and 2.12 µM, respectively. In addition, the selectivity ratio is under 18 in [3] and 27 in data set [4].
As for `CO/N=C(\N)c1ccc(COc2ccc(/C(N)=N/OC)cc2Br)cc1.Cl.Cl`, in [6], the MSD was over 32.5 days. Besides, the IC50 in the data set with L6 was 101 µM; in the data set on Leishmania donovani it was over 100 µM; in the data set with Plasmodium falciparum, over 10.2 µM; in data set [5], 18.8 µM. The selectivity ratio was under 1 in data set [2], under 10 in [3] and 5 in data set [4].
In the case of `N=C(N)c1ccc(COc2ccc(Cl)cc2)cc1`, the values for the half-maximal inhibitory concentration (IC50) (with L6; in the data set on Plasmodium falciparum; in data set [5]) were 20.7 µM, over 3.36 µM and 2.71 µM, respectively. In addition, the values for the selectivity ratio in data set [3] and in [4] were under 6 and 8, respectively.
For the compound `N=C(N)c1ccc(-c2ccc(-c3ccc(C(=N)N)cc3)o2)cc1` [FURAMIDINE], in [1], the MSD was over 46 days.
Consider `C[C@@H]1CC[C@H]2[C@@H](C)C(=O)O[C@@H]3O[C@@]4(C)CC[C@@H]1[C@]32OO4` [ARTEMISININ], for which the half-inhibitory concentration (IC50) is over 319 µM in the data set with L6 and 0.0041 µM in the data set on Plasmodium falciparum.
With `Cl.Cl.Cl.N/C(=N\O)c1cccc(COc2ccc(/C(N)=N/O)cc2Cl)c1`, in data set [6], the MSD is over 39 days. Besides, the IC50 in the data set on L6 is 2.26 µM; with Leishmania donovani, over 100 µM; in the data set with Plasmodium falciparum it was over 11.2 µM; in [5] it was 49.2 µM. Besides, the selectivity ratio in data set [2], in data set [3] and in data set [4] was under 1 each time.
On to `CO/N=C(\N)c1cccc(COc2c(Br)cc(/C(N)=N/OC)cc2OC)c1.Cl.Cl`, for which the MSD in [6] is over 52.25 days. The IC50 in the data set with L6 was 70.5 µM; with Leishmania donovani, over 100 µM; in the data set with Plasmodium falciparum it was 3.35 µM; in data set [5], 81.5 µM. Further, the selectivity ratio in [2] is under 1; in [3], 21; in data set [4], under 1.
`N=C(N)c1ccc(OCCCCCOc2ccc(C(=N)N)cc2)cc1` [PENTAMIDINE]: in data set [1], the MSD was over 38 days.
Consider `CC(C)NC(=N)c1ccc(COc2ccc(C(=N)NC(C)C)cc2)cc1`, for which the IC50 is over 144 µM with L6, 26.6 µM in the data set on Leishmania donovani, 0.02 µM in the data set with Plasmodium falciparum and 1.35 µM in data set [5]. In addition, the selectivity ratio was over 5 in data set [2], over 7370 in data set [3] and over 107 in data set [4].
For `Cl.Cl.Cl.Cl.N/C(=N\O)c1cccc(COc2c(Cl)cc(/C(N)=N/O)cc2Cl)c1`, the MSD in [6] is over 53.25 days. Moreover, the 50% inhibitory concentration (IC50) with L6 is 14.4 µM; with Leishmania donovani, over 100 µM; in the data set on Plasmodium falciparum, 11.5 µM; in data set [5], 26.4 µM. In addition, the figures for the selectivity ratio in [2], in data set [3] and in [4] were under 1, 1 and under 1, respectively.
For the compound `CC(C)c1ccc(OCc2ccc(C(=N)N)cc2)cc1`, the 50% inhibitory concentration (IC50) is 5.36 µM in the data set on L6, 49.5 µM with Leishmania donovani, 2.37 µM in the data set with Plasmodium falciparum and 1.29 µM in [5]. In addition, the selectivity ratio in data set [2] is under 1; in data set [3], 3; in data set [4], 4.
Turning to `CO/N=C(\N)c1ccc(COc2ccc(/C(N)=N/OC)cc2)cc1.Cl.Cl`, in data set [7], the outcome was inactive. For the same compound, the MSD in [6] came out at 13.25 days. Further, the half-inhibitory concentration (IC50) was over 224 µM with L6, over 100 µM in the data set with Leishmania donovani, 5.78 µM in the data set on Plasmodium falciparum and over 224 µM in data set [5]. Besides, the selectivity ratio in data set [2] was found to be 2.
For the compound `COc1ccc(OCc2ccc(C(=N)N)cc2)cc1`, the concentration for half-maximal inhibition (IC50) in the data set on L6 was 143 µM; in the data set on Plasmodium falciparum, over 3.42 µM; in [5] it was 3.95 µM. Further, the values for the selectivity ratio in [3] and in data set [4] were under 42 and 36, respectively.
